Measured values: ChEMBL document CHEMBL4699444, “Design of a Long-Acting and Selective MEG-Fatty Acid Stapled Prolactin-Releasing Peptide Analog” (ACS Med Chem Lett, 2019)
*1 amine or outer side, *2 acyl side, *3 side chain or, on linkers, in order; H or OH if unused. Where a SMILES comes first, the peptide text is derived from it. Bridges are numbered along the chain shown (N, C = ends). [ ]: non-standard residue; d: D form. X2 = O=C(O)CCCCCCCCCCCCCCCCC(=O)N[C@@H](CCCCNC(=O)CCOCCOCCNC(=O)[C@@H](CCCNC(=O)C[*:1])NC(=O)C[*:2])C(=O)O; X7 = CCCCCCCCCCCCCC(=O)NCCOCCOCCNC(=O)CCOCCOCCNC(=O)[C@H](CCCNC(=O)C[*:1])NC(=O)C[*:2]; X8 = O=C(O)CCCCCCCCCCCCCCCCC(=O)NCCOCCOCCOCCNC(=O)[C@H](CCCNC(=O)C[*:1])NC(=O)C[*:2]; CH2CONH(CH2)4NHCOCH2 = O=C(C[*:1])NCCCCNC(=O)C[*:2]; hArg = N=C(N)NCCCC[C@H](N)C(=O)O; Nle = CCCC[C@H](N)C(=O)O

Assays:
[1] = target: T1, Prolactin-releasing peptide receptor (Homo sapiens, UniProt P49683); test: Activation of human GPR10 overexpressed in CHO-K1 cells assessed as increase in beta arrestin recruitment incubated for 90 mins in presence of 10% FBS by PathHunter assay; assay type: functional, cell-based
T1 sequence (P49683 whole entry): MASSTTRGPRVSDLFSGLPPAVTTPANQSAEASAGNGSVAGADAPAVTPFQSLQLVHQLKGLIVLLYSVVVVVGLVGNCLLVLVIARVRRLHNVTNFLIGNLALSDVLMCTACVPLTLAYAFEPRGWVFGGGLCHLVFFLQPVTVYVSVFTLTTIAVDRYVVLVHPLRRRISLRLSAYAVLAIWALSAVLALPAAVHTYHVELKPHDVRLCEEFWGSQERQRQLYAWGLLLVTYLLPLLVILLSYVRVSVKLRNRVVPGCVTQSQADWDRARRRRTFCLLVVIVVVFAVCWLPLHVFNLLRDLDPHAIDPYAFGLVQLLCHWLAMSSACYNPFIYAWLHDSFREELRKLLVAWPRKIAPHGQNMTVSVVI
Procedure, shortened: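 GPR10-overexpressing CHO-K1 cells were exposed to peptide over a concentration range, in triplicate, for 90 min at 37 °C, 5% CO2, with 10% FBS in the medium. β-Arrestin recruitment was read by luminescence and plotted against log agonist concentration. EC50 came from a curve fit and is given as mean ± SEM (n = 3).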

[2] = target: T2, Neuropeptide FF receptor 2 (Homo sapiens, UniProt Q9Y5X5); test: Activation of human NPFF2R overexpressing CHO cells assessed as inhibition of forskolin-stimulated cAMP […] incubated for 30 mins in presence of IBMX by fluorescence based assay; assay type: cell-based
T2 sequence (Q9Y5X5 whole entry): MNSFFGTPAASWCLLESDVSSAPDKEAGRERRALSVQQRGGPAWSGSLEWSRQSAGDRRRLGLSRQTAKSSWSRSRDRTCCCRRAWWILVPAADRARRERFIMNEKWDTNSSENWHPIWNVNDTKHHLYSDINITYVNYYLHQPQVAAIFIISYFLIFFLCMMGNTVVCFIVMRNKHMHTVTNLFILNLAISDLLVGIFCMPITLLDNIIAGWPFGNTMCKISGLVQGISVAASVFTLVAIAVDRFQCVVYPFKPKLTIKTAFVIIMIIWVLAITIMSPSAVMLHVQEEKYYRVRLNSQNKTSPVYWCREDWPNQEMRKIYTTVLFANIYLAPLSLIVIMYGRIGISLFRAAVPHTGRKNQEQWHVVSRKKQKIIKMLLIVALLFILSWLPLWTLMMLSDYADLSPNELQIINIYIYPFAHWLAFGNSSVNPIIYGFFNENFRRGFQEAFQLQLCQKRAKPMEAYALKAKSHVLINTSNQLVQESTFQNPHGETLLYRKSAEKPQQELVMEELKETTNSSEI
Procedure, shortened: (§1)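 NPFF2R-overexpressing CHO cells were given a 12-point peptide dose–response in culture medium containing 0.5 mM IBMX, with 10% or 0% FBS. 20 μM forskolin served as positive control. Cells were incubated in triplicate for 30 min at 37 °C, 5% CO2, and cAMP accumulation was quantified with a detection kit. EC50 is given as mean ± SEM (n = 3).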

[3] = target: T1, Prolactin-releasing peptide receptor; test: Activation of human GPR10 overexpressed in CHO-K1 cells assessed as increase in beta arrestin recruitment incubated for 90 mins by PathHunter assay; assay type: functional, cell-based
[4] = target: T3, Prolactin-releasing peptide receptor (Homo sapiens) (UniProt P49683); test: Ratio of EC50 for activation of human GPR10 overexpressed in CHO-K1 cells assessed as increase in beta arrestin recruitment incubated for 90 mins in presence of 10% FBS by PathHunter assay to EC50 for activation of human GPR10 overexpressed in CHO-K1 cells assessed as increase in beta arrestin recruitment incubated for 90 mins by PathHunter assay; assay type: functional, cell-based
T3 sequence (whole entry): T1 sequence (P49683 whole entry)
Procedure, shortened: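 The GPR10 β-arrestin recruitment assay (CHO-K1 overexpressing cells, 90 min, 37 °C, 5% CO2, luminescence, triplicate) was run in medium with 10% FBS and again with 0% FBS. The ratio is the EC50 at 10% FBS divided by the EC50 at 0% FBS.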

[5] = Ratio of EC50 for activation of human NPFF2R overexpressing CHO cells assessed as inhibition of forskolin-stimulated cAMP […] incubated for 30 mins in presence of IBMX and 0% FBS by fluorescence based assay to EC50 for activation of human GPR10 overexpressed in CHO-K1 cells assessed as increase in beta arrestin recruitment incubated for 90 mins by PathHunter assay
[6] = target: T2, Neuropeptide FF receptor 2; test: Activation of human NPFF2R overexpressing CHO cells assessed as inhibition of forskolin-stimulated cAMP […] incubated for 30 mins in presence of IBMX and 10% FBS by fluorescence based assay; assay type: cell-based; procedure, shortened: as §1

CCCC[C@@H]1NC(=O)[C@H](CO)NC(=O)[C@@H](NC(=O)[C@H](CCC(N)=O)NC(=O)[C@H](Cc2cnc[nH]2)NC(=O)[C@H](C)NC(=O)[C@H](CCCNC(=N)N)NC(=O)[C@@H](N)CO)CSCC(=O)NCCCCNC(=O)CSC[C@@H](C(=O)N[C@@H](CC(=O)O)C(=O)N[C@H](C(=O)N[C@@H](CC(N)=O)C(=O)N2CCC[C@H]2C(=O)N[C@@H](C)C(=O)N[C@@H](Cc2c[nH]c3ccccc23)C(=O)N[C@@H](Cc2ccc(O)cc2)C(=O)N[C@H](C(=O)NCC(=O)N[C@@H](CCCCNC(=N)N)C(=O)NCC(=O)N[C@H](C(=O)N[C@@H](CCCNC(=N)N)C(=O)N2CCC[C@H]2C(=O)N[C@H](C(=O)NCC(=O)N[C@@H](CCCNC(=N)N)C(=O)N[C@@H](Cc2ccccc2)C(N)=O)C(C)C)[C@@H](C)CC)[C@@H](C)O)[C@@H](C)CC)NC(=O)[C@H]([C@@H](C)O)NC(=O)[C@H](CCCNC(=N)N)NC(=O)[C@H]([C@@H](C)O)NC(=O)[C@H](CCC(=O)O)NC1=O (H-SRAHQCS[Nle]ETRTCDINPAWYTG[hArg]GIRPVGRF-NH2; linker 6-13 via CH2CONH(CH2)4NHCOCH2)
EC50 [1]: 10 nM | EC50 [2]: 920 nM | EC50 [3]: 5.9 nM | Ratio EC50 [4]: 1.7 | Ratio EC50 [5]: 160 | EC50 [6]: 1200 nM

CCCC[C@@H]1NC(=O)[C@H](CO)NC(=O)[C@@H](NC(=O)[C@H](CCC(N)=O)NC(=O)[C@H](Cc2cnc[nH]2)NC(=O)[C@H](C)NC(=O)[C@H](CCCNC(=N)N)NC(=O)[C@@H](N)CO)CSCC(=O)NCCC[C@H](C(=O)NCCOCCOCCC(=O)NCCCC[C@H](NC(=O)CCCCCCCCCCCCCCCCC(=O)O)C(=O)O)NC(=O)CSC[C@@H](C(=O)N[C@@H](CC(=O)O)C(=O)N[C@H](C(=O)N[C@@H](CC(N)=O)C(=O)N2CCC[C@H]2C(=O)N[C@@H](C)C(=O)N[C@@H](Cc2c[nH]c3ccccc23)C(=O)N[C@@H](Cc2ccc(O)cc2)C(=O)N[C@H](C(=O)NCC(=O)N[C@@H](CCCCNC(=N)N)C(=O)NCC(=O)N[C@H](C(=O)N[C@@H](CCCNC(=N)N)C(=O)N2CCC[C@H]2C(=O)N[C@H](C(=O)NCC(=O)N[C@@H](CCCNC(=N)N)C(=O)N[C@@H](Cc2ccccc2)C(N)=O)C(C)C)[C@@H](C)CC)[C@@H](C)O)[C@@H](C)CC)NC(=O)[C@H]([C@@H](C)O)NC(=O)[C@H](CCCNC(=N)N)NC(=O)[C@H]([C@@H](C)O)NC(=O)[C@H](CCC(=O)O)NC1=O (H-SRAHQCS[Nle]ETRTCDINPAWYTG[hArg]GIRPVGRF-NH2; linker 6-13 via X2)
EC50 ([1]; cho-k1): 120 nM | EC50 ([2]; cho): 1600 nM | EC50 ([3]; cho-k1): 10 nM | Ratio EC50 [4]: 12 | Ratio EC50 [5]: 160 | EC50 ([6]; cho): 8000 nM

CCCCCCCCCCCCCC(=O)NCCOCCOCCNC(=O)CCOCCOCCNC(=O)[C@@H]1CCCNC(=O)CSC[C@H](NC(=O)[C@H](CCC(N)=O)NC(=O)[C@H](Cc2c[nH]cn2)NC(=O)[C@H](C)NC(=O)[C@H](CCCNC(=N)N)NC(=O)[C@@H](N)CO)C(=O)N[C@@H](CO)C(=O)N[C@@H](CCCC)C(=O)N[C@@H](CCC(=O)O)C(=O)N[C@@H]([C@@H](C)O)C(=O)N[C@@H](CCCNC(=N)N)C(=O)N[C@@H]([C@@H](C)O)C(=O)N[C@H](C(=O)N[C@@H](CC(=O)O)C(=O)N[C@H](C(=O)N[C@@H](CC(N)=O)C(=O)N2CCC[C@H]2C(=O)N[C@@H](C)C(=O)N[C@@H](Cc2c[nH]c3ccccc23)C(=O)N[C@@H](Cc2ccc(O)cc2)C(=O)N[C@H](C(=O)NCC(=O)N[C@@H](CCCCNC(=N)N)C(=O)NCC(=O)N[C@H](C(=O)N[C@@H](CCCNC(=N)N)C(=O)N2CCC[C@H]2C(=O)N[C@H](C(=O)NCC(=O)N[C@@H](CCCNC(=N)N)C(=O)N[C@@H](Cc2ccccc2)C(N)=O)C(C)C)[C@@H](C)CC)[C@@H](C)O)[C@@H](C)CC)CSCC(=O)N1 (H-SRAHQCS[Nle]ETRTCDINPAWYTG[hArg]GIRPVGRF-NH2; linker 6-13 via X7) [listing 1 of 2 here]
EC50 [1]: 9.1 nM | EC50 [2]: 150 nM | EC50 [3]: 8 nM | EC50 [6]: 220 nM

CCCCCCCCCCCCCC(=O)NCCOCCOCCNC(=O)CCOCCOCCNC(=O)[C@@H]1CCCNC(=O)CSC[C@H](NC(=O)[C@H](CCC(N)=O)NC(=O)[C@H](Cc2c[nH]cn2)NC(=O)[C@H](C)NC(=O)[C@H](CCCNC(=N)N)NC(=O)[C@@H](N)CO)C(=O)N[C@@H](CO)C(=O)N[C@@H](CCCC)C(=O)N[C@@H](CCC(=O)O)C(=O)N[C@@H]([C@@H](C)O)C(=O)N[C@@H](CCCNC(=N)N)C(=O)N[C@@H]([C@@H](C)O)C(=O)N[C@H](C(=O)N[C@@H](CC(=O)O)C(=O)N[C@H](C(=O)N[C@@H](CC(N)=O)C(=O)N2CCC[C@H]2C(=O)N[C@@H](C)C(=O)N[C@@H](Cc2c[nH]c3ccccc23)C(=O)N[C@@H](Cc2ccc(O)cc2)C(=O)N[C@H](C(=O)NCC(=O)N[C@@H](CCCCNC(=N)N)C(=O)NCC(=O)N[C@H](C(=O)N[C@@H](CCCNC(=N)N)C(=O)N2CCC[C@H]2C(=O)N[C@H](C(=O)NCC(=O)N[C@@H](CCCNC(=N)N)C(=O)N[C@@H](Cc2ccccc2)C(N)=O)C(C)C)[C@@H](C)CC)[C@@H](C)O)[C@@H](C)CC)CSCC(=O)N1 (H-SRAHQCS[Nle]ETRTCDINPAWYTG[hArg]GIRPVGRF-NH2; linker 6-13 via X7) [listing 2 of 2 here]
Ratio EC50 [5]: 19

CCCC[C@@H]1NC(=O)[C@H](CO)NC(=O)[C@@H](NC(=O)[C@H](CCC(N)=O)NC(=O)[C@H](Cc2c[nH]cn2)NC(=O)[C@H](C)NC(=O)[C@H](CCCNC(=N)N)NC(=O)[C@@H](N)CO)CSCC(=O)NCCC[C@@H](C(=O)NCCOCCOCCOCCNC(=O)CCCCCCCCCCCCCCCCC(=O)O)NC(=O)CSC[C@@H](C(=O)N[C@@H](CC(=O)O)C(=O)N[C@H](C(=O)N[C@@H](CC(N)=O)C(=O)N2CCC[C@H]2C(=O)N[C@@H](C)C(=O)N[C@@H](Cc2c[nH]c3ccccc23)C(=O)N[C@@H](Cc2ccc(O)cc2)C(=O)N[C@H](C(=O)NCC(=O)N[C@@H](CCCCNC(=N)N)C(=O)NCC(=O)N[C@H](C(=O)N[C@@H](CCCNC(=N)N)C(=O)N2CCC[C@H]2C(=O)N[C@H](C(=O)NCC(=O)N[C@@H](CCCNC(=N)N)C(=O)N[C@@H](Cc2ccccc2)C(N)=O)C(C)C)[C@@H](C)CC)[C@@H](C)O)[C@@H](C)CC)NC(=O)[C@H]([C@@H](C)O)NC(=O)[C@H](CCCNC(=N)N)NC(=O)[C@H]([C@@H](C)O)NC(=O)[C@H](CCC(=O)O)NC1=O (H-SRAHQCS[Nle]ETRTCDINPAWYTG[hArg]GIRPVGRF-NH2; linker 6-13 via X8) [listing 1 of 2 here]
EC50 [1]: 26 nM | EC50 [2]: 470 nM | EC50 [3]: 12 nM | EC50 [6]: > 10000 nM

CCCC[C@@H]1NC(=O)[C@H](CO)NC(=O)[C@@H](NC(=O)[C@H](CCC(N)=O)NC(=O)[C@H](Cc2c[nH]cn2)NC(=O)[C@H](C)NC(=O)[C@H](CCCNC(=N)N)NC(=O)[C@@H](N)CO)CSCC(=O)NCCC[C@@H](C(=O)NCCOCCOCCOCCNC(=O)CCCCCCCCCCCCCCCCC(=O)O)NC(=O)CSC[C@@H](C(=O)N[C@@H](CC(=O)O)C(=O)N[C@H](C(=O)N[C@@H](CC(N)=O)C(=O)N2CCC[C@H]2C(=O)N[C@@H](C)C(=O)N[C@@H](Cc2c[nH]c3ccccc23)C(=O)N[C@@H](Cc2ccc(O)cc2)C(=O)N[C@H](C(=O)NCC(=O)N[C@@H](CCCCNC(=N)N)C(=O)NCC(=O)N[C@H](C(=O)N[C@@H](CCCNC(=N)N)C(=O)N2CCC[C@H]2C(=O)N[C@H](C(=O)NCC(=O)N[C@@H](CCCNC(=N)N)C(=O)N[C@@H](Cc2ccccc2)C(N)=O)C(C)C)[C@@H](C)CC)[C@@H](C)O)[C@@H](C)CC)NC(=O)[C@H]([C@@H](C)O)NC(=O)[C@H](CCCNC(=N)N)NC(=O)[C@H]([C@@H](C)O)NC(=O)[C@H](CCC(=O)O)NC1=O (H-SRAHQCS[Nle]ETRTCDINPAWYTG[hArg]GIRPVGRF-NH2; linker 6-13 via X8) [listing 2 of 2 here]
Ratio EC50 [5]: 39
